What was measured:
[1] = biological target: T1, Retinoic acid receptor RXR-alpha (Homo sapiens, UniProt P19793); assay: Transactivation of RXRalpha in CV1 cells by cotransfection assay; format: functional, cell-based, CV-1
T1 sequence (P19793 whole entry): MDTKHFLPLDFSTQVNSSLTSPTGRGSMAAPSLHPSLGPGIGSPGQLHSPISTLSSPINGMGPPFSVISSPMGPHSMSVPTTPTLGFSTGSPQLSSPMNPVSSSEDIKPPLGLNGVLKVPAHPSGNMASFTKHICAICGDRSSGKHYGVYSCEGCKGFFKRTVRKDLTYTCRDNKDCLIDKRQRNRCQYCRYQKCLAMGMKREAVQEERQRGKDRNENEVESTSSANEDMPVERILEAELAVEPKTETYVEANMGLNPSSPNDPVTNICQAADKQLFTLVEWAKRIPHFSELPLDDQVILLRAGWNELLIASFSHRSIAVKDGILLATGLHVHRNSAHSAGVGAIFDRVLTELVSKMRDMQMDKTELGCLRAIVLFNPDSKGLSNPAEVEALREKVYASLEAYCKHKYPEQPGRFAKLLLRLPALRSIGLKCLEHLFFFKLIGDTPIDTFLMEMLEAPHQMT
How it was run: (§1)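 EC50 taken from a full dose–response curve. Retinoid activity was normalized to the response to ATRA (all-trans retinoic acid). Potency (EC50) is the retinoid concentration that gives 50% of the maximal observed response.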

[2] = biological target: T2, Retinoic acid receptor RXR-beta (Homo sapiens, UniProt P28702); assay: Transactivation of RXRbeta in CV1 cells by cotransfection assay; format: functional, cell-based, CV-1; how it was run: as §1
T2 sequence (P28702 whole entry): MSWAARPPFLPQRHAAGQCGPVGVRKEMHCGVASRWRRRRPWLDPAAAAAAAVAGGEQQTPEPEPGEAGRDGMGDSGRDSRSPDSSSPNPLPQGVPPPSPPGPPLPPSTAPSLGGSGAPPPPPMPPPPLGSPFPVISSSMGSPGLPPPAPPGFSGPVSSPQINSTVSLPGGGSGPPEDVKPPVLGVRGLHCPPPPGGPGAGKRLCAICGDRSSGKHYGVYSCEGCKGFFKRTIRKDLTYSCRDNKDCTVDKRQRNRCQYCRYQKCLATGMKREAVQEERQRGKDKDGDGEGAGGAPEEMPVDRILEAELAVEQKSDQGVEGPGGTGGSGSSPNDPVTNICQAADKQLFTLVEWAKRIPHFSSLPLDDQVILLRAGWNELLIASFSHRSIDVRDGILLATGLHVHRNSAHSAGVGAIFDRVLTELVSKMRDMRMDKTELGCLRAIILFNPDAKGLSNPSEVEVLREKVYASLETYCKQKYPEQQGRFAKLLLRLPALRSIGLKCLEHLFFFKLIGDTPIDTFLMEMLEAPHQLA

[3] = biological target: T3, Retinoic acid receptor RXR-gamma (Homo sapiens, UniProt P48443); assay: Binding affinity to RXRgamma
T3 sequence (P48443 whole entry): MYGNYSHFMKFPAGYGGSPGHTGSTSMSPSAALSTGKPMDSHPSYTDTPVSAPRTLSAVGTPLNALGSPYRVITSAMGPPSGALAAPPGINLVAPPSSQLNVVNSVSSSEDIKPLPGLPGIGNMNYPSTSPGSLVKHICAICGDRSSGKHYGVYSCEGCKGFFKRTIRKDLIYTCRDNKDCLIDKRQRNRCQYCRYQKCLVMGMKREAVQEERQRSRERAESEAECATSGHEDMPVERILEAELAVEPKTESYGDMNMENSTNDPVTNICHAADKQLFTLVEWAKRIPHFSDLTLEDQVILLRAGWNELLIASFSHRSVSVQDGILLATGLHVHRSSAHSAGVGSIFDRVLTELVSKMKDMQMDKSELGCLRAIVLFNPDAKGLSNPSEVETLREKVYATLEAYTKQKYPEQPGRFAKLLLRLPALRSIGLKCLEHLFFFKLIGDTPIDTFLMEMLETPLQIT

[4] = biological target: T1, Retinoic acid receptor RXR-alpha; assay: Binding affinity to RXRalpha
[5] = biological target: T2, Retinoic acid receptor RXR-beta; assay: Binding affinity to RXRbeta
[6] = biological target: T3, Retinoic acid receptor RXR-gamma; assay: Transactivation of RXRgamma in CV1 cells by cotransfection assay; format: functional, cell-based, CV-1; how it was run: as §1

Structure (SMILES) | EC50 ([1]; read-out: EC50) | EC50 ([2]; read-out: EC50) | Ki ([3]; read-out: Ki) | Ki ([4]; read-out: Ki) | Ki ([5]; read-out: Ki) | EC50 ([6]; read-out: EC50) | EC50 ([6]; cv-1) | EC50 ([1]; cv-1) | EC50 ([2]; cv-1) | Ki [3] | Ki [4] | Ki [5]
CCCCN(C/C=C/C(C)=C/C(=O)O)c1cc(C(C)(C)C)cc2c1CCC2(C)C | 53 nM | 52 nM | 31 nM | 21 nM | 60 nM | 50 nM |  |  |  |  |  | 
CCCN(C/C=C/C(C)=C/C(=O)O)c1cc2c(cc1OC)C(C)(C)CCC2(C)C | 400 nM | 169 nM | 576 nM | 257 nM | 721 nM |  | Not Active |  |  |  |  | 
CC(C)=CCN(C/C=C/C(C)=C/C(=O)O)c1cc(C(C)(C)C)cc2c1CCC2(C)C |  |  | 309 nM | 254 nM | 327 nM |  | Not Active | Not Active | Not Active |  |  | 
CC(/C=C/C(=O)N(Cc1ccccc1)c1cc(C(C)(C)C)cc(C(C)(C)C)c1)=C\C(=O)O |  |  |  |  |  |  | Not Active | Not Active | Not Active | Not Active | Not Active | Not Active
CCCN(C/C=C/C(C)=C/C(=O)O)c1cc2c(cc1C)C(C)(C)CCC2(C)C | 231 nM | 212 nM | 211 nM | 18 nM | 161 nM | 223 nM |  |  |  |  |  | 
CCCN(C/C=C/C(C)=C/C(=O)O)c1ccc2c(c1)C(C)(C)CCC2(C)C | 152 nM | 206 nM | 110 nM | 47 nM | 72 nM | 170 nM |  |  |  |  |  | 
CCN(C/C=C/C(C)=C/C(=O)O)c1cc(C(C)(C)C)cc(C(C)(C)C)c1 | 221 nM | 235 nM | 35 nM | 31 nM | 24 nM | 231 nM |  |  |  |  |  | 
CC(/C=C/CN(c1cc(C(C)(C)C)cc2c1CCC2(C)C)C(C)C)=C\C(=O)O | 252 nM | 216 nM | 121 nM | 67 nM | 301 nM | 262 nM |  |  |  |  |  | 
CCCCCCCCN(C/C=C/C(C)=C/C(=O)O)c1cc(C(C)(C)C)cc(C(C)(C)C)c1 |  |  | 221 nM | 122 nM | 126 nM | 35 nM |  | Not Active | Not Active |  |  | 
CCCN(C(=O)/C=C/C(C)=C/C(=O)O)c1cc(C(C)(C)C)cc(C(C)(C)C)c1 | 1000 nM | 151 nM | 299 nM | 644 nM | 605 nM | 669 nM |  |  |  |  |  | 
CC(/C=C/CN(C)c1cc(C(C)(C)C)cc(C(C)(C)C)c1)=C\C(=O)O | 378 nM | 95 nM | 131 nM | 37 nM | 88 nM | 322 nM |  |  |  |  |  | 
CCCN(C/C=C/C(C)=C/C(=O)O)c1cc(C(C)(C)C)cc2c1CCC2(C)C | 22 nM | 21 nM | 10 nM | 8 nM | 12 nM | 19 nM |  |  |  |  |  | 
CC(/C=C/CNc1cc(C(C)(C)C)cc(C(C)(C)C)c1)=C\C(=O)O |  |  |  | 529 nM |  |  | Not Active | Not Active | Not Active | Not Active |  | Not Active
CC(/C=C/[C@H]1CCCN1c1ccc2c(c1)C(C)(C)CCC2(C)C)=C\C(=O)O |  | 1290 nM | 202 nM | 103 nM | 188 nM | 1260 nM |  | Not Active |  |  |  | 
CC(/C=C/CN(Cc1ccccc1)c1cc(C(C)(C)C)cc(C(C)(C)C)c1)=C\C(=O)O |  |  | 207 nM | 121 nM | 238 nM |  | Not Active | Not Active | Not Active |  |  | 
CC(/C=C/CN(CC1CC1)c1cc(C(C)(C)C)cc2c1CCC2(C)C)=C\C(=O)O | 123 nM | 98 nM | 150 nM | 63 nM | 105 nM | 100 nM |  |  |  |  |  | 
CCN(C/C=C/C(C)=C/C(=O)O)c1ccc2c(c1)C(C)(C)CCC2(C)C | 216 nM | 239 nM | 162 nM | 103 nM | 185 nM | 128 nM |  |  |  |  |  | 
CC(/C=C/[C@@H]1CCCN1c1ccc2c(c1)C(C)(C)CCC2(C)C)=C\C(=O)O | 179 nM | 161 nM | 100 nM | 21 nM | 63 nM | 147 nM |  |  |  |  |  | 
CCCN(C/C=C/C(C)=C/C(=O)O)c1cc(C(C)(C)C)cc(C(C)(C)C)c1 | 99 nM | 69 nM | 38 nM | 17 nM | 34 nM | 63 nM |  |  |  |  |  | 
CC(/C=C/C(=O)Nc1cc(C(C)(C)C)cc(C(C)(C)C)c1)=C\C(=O)O |  |  |  |  |  |  | Not Active | Not Active | Not Active | Not Active | Not Active | Not Active
CCN(C/C=C/C(C)=C/C(=O)O)c1cc2c(cc1C)C(C)(C)CCC2(C)C | 64 nM | 117 nM | 99 nM | 42 nM | 152 nM | 125 nM |  |  |  |  |  | 

— ChEMBL document CHEMBL1146995, “Aza-retinoids as novel retinoid X receptor-specific agonists” (Bioorg Med Chem Lett, 2006)
